Assay results gathered from unrelated publications.
EGFR: Epidermal growth factor receptor (EGFR, Homo sapiens, UniProt P00533)
EGFR L861Q: Epidermal growth factor receptor (EGFR, Homo sapiens, UniProt P00533, L861Q)

| Compound | target | assay | conditions | measurement | result |
| --- | --- | --- | --- | --- | --- |
| O=C(O)c1cc(-c2ccc(C3CCNCC3)cc2)c2ccc(-c3ccc(C(F)(F)F)cc3)cc2c1 | Epidermal growth factor receptor (EGFR, Homo sapiens, UniProt P00533, G719S) | cell-free assay, competition with immobilised ligand | 1 µM | remaining binding | 100% |
| Cc1ccc(C(=O)Nc2ccc(CN3CCN(C)CC3)c(C(F)(F)F)c2)cc1C#Cc1cnc2cccnn12 | Epidermal growth factor receptor (EGFR, Homo sapiens, UniProt P00533, del746-750) | cell-free assay | 23.5 nM | remaining signal | 64% |
| Cc1cc(NC(=O)c2cccc3cc(-c4cccc5[nH]nc(N)c45)ccc23)ccc1F | EGFR | enzyme activity, inhibitor | 0.1 µM | activity vs control | 103% |
| Cc1cnc(NC2CCOCC2)nc1-n1cnc(C(=O)NC(CN)c2cc(F)cc(Cl)c2)c1 (stereo not drawn) | EGFR | enzyme activity, inhibitor, radiometric | 1 µM | remaining activity | 108% |
| O=C(NCc1ncc(C(F)(F)F)cc1Cl)c1ccc2c(c1)C1(CCS(=O)(=O)CC1)[C@H](C1CC1)N2S(=O)(=O)c1ccc(F)cc1 | Epidermal growth factor receptor (EGFR, Homo sapiens, UniProt P00533, A750P/del747-749) | cell-free assay, competition with immobilised ligand | 1 µM | remaining binding | 97% |
| CC/C(=N\NC(=O)NCc1cccc(O)c1)c1ccc(O)c(C)c1O | Epidermal growth factor receptor (EGFR, Homo sapiens, UniProt P00533, T790M) | enzyme activity, inhibitor | 0.1 µM | inhibition | 1.5% |
| Cc1ccc(NC(=O)c2ccc(C)c(C(F)(F)F)c2)cc1C#Cc1nn(C2CCC(O)CC2)c2ncnc(N)c12 (stereo not drawn) | EGFR L861Q | cell-free assay | 10 µM | remaining signal | 0% |
| CCC(=O)N[C@@H]1CC[C@H](C(=O)N(C)c2ccc(-c3nc4ccccc4o3)cc2)C1 | Epidermal growth factor receptor (EGFR, Homo sapiens, UniProt P00533, del752-759) | cell-free assay, competition with immobilised ligand | 1 µM | remaining binding | 88% |
| COc1cc(-c2cc(-c3ccc(N4CCNCC4)cc3)cnc2N)cc(OC)c1OC | EGFR L861Q | enzyme activity, inhibitor | 0.1 µM | inhibition | 6% |
| Nc1ncnc2occ(-c3ccc(NC(=O)Nc4cc(C(F)(F)F)ccc4F)cc3)c12 | Epidermal growth factor receptor (EGFR, Homo sapiens, UniProt P00533, del747-750/T751S) | cell-free assay | 20 µM | remaining signal | 27% |
| CN(C)CC#Cc1ccc(OCCCc2sc(N3CCc4cccc(C(=O)Nc5nc6ccccc6s5)c4C3)nc2C(=O)O)c(F)c1 | Epidermal growth factor receptor (EGFR, Homo sapiens, UniProt P00533, G719C) | cell-free assay, competition with immobilised ligand | 1 µM | remaining binding | 91% |
| N[C@H]1CCN(c2nccc(-c3cnn4ncccc34)n2)C1 | EGFR L861Q | binding | 1 µM | remaining binding | 81% |
